Legend:
Experiment in all cases: HDAC-Glo I/II luminescent assay
Format in all cases: biochemical
HDAC 2 = HDAC 2 (Homo sapiens, UniProt Q92769)
Method in brief: (§1)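 Recombinant human enzymes: HDAC1 C-terminal GST, HDAC2/8/10 C-terminal His, HDAC6 N-terminal GST, HDAC3 as NCOR1 complex; each at a level in the lower linear titration range giving similar signal. Test compound, 15-point 3-fold dilutions (DMSO), pre-incubated with enzyme 20–30 min, room temperature; HDAC-Glo I/II detection reagent added, luminescence read after 20 min. Quadruplicate wells; IC50 values determined.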

HDAC 8 = target: T1, HDAC 8 (Homo sapiens, UniProt Q9BY41)
T1 sequence (Q9BY41 1-377): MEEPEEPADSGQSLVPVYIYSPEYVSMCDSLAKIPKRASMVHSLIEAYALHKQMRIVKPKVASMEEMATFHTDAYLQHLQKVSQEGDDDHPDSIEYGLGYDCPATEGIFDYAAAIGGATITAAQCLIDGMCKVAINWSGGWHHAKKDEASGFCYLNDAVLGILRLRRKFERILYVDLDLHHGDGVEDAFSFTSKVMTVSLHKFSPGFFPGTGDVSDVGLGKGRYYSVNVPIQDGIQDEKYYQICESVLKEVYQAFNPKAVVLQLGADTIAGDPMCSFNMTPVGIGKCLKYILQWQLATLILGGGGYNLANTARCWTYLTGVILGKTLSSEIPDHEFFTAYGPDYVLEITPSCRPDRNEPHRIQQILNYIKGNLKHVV
Method in brief: as §1

HDAC 3/NCOR1 = HDAC 3/NCOR1 (Homo sapiens, UniProt O15379)
HDAC 3/NCOR1, sequence (O15379 whole entry): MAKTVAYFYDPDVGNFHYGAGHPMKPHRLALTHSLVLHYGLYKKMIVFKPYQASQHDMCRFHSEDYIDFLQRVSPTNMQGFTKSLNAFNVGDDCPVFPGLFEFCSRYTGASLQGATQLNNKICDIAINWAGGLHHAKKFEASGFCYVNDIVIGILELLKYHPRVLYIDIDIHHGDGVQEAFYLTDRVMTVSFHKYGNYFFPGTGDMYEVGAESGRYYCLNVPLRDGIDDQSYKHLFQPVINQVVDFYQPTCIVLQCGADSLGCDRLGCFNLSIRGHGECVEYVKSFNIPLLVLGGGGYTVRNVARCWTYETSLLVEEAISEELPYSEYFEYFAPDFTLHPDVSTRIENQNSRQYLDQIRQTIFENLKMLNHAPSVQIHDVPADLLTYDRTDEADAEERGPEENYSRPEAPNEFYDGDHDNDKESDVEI
HDAC 3/NCOR1, sequence (O75376 whole entry partner): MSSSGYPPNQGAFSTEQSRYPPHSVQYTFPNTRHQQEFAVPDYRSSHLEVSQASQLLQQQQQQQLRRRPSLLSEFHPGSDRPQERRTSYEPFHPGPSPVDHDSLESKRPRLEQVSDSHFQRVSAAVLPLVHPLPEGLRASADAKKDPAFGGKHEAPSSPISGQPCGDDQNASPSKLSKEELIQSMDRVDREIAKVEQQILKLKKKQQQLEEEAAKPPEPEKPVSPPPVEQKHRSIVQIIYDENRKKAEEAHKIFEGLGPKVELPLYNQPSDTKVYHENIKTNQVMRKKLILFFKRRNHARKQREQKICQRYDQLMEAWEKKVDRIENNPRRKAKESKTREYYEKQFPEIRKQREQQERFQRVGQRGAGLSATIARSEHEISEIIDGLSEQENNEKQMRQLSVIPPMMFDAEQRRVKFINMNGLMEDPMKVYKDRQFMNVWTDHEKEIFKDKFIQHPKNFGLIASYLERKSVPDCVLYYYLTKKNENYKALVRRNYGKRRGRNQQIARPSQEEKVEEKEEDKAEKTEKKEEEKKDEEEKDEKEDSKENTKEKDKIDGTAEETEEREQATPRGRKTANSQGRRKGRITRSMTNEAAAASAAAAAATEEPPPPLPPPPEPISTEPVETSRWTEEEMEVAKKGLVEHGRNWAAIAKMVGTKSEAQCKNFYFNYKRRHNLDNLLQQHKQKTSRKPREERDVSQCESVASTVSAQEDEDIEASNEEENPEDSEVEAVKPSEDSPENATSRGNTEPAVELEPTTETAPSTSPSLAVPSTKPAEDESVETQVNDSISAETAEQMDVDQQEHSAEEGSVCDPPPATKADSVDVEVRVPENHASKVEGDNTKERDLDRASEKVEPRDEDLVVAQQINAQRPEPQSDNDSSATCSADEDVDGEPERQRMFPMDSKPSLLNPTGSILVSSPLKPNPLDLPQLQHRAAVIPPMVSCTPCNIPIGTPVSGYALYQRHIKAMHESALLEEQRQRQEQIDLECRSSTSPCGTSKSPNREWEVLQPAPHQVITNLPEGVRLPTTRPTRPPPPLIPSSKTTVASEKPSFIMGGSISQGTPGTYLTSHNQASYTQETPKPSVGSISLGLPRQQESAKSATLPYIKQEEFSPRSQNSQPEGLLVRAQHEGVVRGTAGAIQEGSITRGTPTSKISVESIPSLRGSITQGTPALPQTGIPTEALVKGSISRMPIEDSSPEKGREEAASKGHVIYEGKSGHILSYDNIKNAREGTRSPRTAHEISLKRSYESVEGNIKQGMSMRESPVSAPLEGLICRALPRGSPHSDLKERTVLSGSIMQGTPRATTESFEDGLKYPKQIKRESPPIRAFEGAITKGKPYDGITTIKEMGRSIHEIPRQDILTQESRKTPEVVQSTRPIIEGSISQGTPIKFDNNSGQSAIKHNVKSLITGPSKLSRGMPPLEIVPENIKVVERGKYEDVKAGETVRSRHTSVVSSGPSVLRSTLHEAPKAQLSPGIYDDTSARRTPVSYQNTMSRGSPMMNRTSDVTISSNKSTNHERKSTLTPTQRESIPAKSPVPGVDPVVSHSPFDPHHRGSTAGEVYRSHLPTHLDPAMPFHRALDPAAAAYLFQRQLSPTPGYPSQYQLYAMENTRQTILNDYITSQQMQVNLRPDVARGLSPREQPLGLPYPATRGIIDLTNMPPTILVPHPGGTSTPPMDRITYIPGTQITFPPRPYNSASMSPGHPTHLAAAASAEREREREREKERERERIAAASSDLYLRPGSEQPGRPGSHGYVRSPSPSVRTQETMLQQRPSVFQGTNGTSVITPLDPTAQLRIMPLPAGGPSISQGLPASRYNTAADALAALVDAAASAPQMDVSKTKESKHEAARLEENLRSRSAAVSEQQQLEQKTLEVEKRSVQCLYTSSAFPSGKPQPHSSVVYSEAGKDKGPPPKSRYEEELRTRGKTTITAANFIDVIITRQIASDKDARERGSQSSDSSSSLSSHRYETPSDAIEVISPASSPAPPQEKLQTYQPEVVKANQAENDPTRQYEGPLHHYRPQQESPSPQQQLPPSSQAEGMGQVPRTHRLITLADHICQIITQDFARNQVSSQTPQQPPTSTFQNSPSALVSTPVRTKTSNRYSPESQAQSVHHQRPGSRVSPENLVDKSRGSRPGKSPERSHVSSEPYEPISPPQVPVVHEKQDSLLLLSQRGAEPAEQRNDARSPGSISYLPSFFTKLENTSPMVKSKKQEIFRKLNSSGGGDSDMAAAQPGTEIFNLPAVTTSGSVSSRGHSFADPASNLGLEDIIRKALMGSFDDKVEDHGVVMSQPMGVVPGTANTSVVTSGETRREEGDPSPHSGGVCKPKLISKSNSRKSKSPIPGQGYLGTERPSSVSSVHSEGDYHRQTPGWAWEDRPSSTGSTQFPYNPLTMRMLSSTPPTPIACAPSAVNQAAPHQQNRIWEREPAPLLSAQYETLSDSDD
Method in brief: as §1

HDAC 6 = target: T2, HDAC 6 (Homo sapiens, UniProt Q9UBN7)
T2 sequence (Q9UBN7 1-1215): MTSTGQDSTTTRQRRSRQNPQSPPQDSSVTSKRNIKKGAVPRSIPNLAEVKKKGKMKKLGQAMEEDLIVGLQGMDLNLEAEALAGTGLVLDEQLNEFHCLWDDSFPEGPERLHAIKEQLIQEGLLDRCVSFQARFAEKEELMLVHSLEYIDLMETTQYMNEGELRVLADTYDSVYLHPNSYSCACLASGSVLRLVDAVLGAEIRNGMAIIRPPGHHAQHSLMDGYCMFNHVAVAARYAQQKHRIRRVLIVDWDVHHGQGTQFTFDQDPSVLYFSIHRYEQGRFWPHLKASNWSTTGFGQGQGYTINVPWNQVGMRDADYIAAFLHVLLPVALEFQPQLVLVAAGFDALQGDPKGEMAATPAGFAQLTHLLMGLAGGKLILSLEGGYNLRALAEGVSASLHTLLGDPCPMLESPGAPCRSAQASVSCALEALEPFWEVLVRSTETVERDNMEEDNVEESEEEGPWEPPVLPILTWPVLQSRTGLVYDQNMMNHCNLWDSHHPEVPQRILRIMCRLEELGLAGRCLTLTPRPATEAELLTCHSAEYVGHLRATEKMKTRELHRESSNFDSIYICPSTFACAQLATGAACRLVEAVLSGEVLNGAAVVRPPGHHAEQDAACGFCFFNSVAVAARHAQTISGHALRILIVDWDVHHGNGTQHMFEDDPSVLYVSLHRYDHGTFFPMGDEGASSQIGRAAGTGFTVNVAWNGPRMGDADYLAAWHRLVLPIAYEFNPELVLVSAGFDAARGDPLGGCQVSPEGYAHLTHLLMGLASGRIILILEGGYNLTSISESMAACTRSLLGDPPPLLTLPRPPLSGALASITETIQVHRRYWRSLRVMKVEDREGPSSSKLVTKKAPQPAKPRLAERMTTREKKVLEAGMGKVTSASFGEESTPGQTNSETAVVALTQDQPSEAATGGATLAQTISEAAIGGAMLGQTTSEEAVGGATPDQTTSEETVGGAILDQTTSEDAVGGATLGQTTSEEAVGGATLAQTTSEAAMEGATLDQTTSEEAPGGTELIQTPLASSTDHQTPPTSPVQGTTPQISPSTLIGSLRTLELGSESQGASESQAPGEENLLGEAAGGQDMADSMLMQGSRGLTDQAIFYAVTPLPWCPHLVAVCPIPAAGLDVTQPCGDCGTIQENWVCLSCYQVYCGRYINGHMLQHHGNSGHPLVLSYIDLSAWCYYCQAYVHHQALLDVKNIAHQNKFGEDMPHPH
Method in brief: as §1

HDAC 10 = target: T3, HDAC 10 (Homo sapiens, UniProt Q969S8)
T3 sequence (Q969S8 1-669): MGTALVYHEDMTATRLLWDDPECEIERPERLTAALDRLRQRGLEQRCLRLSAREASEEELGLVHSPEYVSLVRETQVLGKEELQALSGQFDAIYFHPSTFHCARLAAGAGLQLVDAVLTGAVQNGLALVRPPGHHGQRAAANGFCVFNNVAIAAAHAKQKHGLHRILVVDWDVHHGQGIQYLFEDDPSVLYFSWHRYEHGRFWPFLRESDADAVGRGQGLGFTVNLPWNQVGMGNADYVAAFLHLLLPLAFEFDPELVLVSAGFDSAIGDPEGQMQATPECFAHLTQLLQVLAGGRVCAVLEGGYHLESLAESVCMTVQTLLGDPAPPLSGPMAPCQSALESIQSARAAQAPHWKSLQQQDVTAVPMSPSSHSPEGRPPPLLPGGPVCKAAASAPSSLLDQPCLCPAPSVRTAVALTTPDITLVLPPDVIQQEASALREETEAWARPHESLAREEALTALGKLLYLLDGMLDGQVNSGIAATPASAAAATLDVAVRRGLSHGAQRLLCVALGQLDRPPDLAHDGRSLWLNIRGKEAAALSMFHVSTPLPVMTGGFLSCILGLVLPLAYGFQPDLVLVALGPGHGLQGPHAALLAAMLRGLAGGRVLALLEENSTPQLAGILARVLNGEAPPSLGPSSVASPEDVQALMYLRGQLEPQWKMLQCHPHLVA
Method in brief: as §1

HDAC 1 = HDAC 1 (Homo sapiens, UniProt Q13547)
HDAC 1, sequence (Q13547 whole entry): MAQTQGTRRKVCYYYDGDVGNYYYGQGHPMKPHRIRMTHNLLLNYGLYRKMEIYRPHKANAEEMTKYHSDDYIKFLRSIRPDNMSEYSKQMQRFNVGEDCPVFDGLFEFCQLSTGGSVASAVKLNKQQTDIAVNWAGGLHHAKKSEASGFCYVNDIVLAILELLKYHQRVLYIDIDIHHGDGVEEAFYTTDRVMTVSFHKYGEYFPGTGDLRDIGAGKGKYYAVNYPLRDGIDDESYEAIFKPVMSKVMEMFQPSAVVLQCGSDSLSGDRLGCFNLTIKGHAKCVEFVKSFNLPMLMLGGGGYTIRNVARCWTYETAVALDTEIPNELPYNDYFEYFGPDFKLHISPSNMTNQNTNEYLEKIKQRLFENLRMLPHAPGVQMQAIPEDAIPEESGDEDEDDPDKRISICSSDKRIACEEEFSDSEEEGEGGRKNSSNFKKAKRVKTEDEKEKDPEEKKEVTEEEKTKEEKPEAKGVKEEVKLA
Method in brief: as §1

HDAC 2, sequence (Q92769 whole entry): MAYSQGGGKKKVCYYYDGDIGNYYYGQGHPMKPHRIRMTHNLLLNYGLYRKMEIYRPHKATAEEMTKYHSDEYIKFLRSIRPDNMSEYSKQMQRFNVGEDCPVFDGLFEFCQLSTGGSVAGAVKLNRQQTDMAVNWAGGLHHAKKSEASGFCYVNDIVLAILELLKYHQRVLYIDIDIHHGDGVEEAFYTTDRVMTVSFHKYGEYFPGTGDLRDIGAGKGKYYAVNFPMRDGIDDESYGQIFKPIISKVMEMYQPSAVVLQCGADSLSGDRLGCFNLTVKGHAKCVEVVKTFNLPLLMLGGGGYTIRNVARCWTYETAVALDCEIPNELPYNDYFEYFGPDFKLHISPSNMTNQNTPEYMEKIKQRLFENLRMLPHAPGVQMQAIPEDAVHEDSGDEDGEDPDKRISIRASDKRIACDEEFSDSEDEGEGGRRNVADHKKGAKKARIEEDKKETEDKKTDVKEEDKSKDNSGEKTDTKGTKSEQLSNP

IC50 (HDAC 2): 3.12 nM | IC50 (HDAC 8): 60.3 nM | IC50 (HDAC 3/NCOR1): 1.82 nM | IC50 (HDAC 6): 35.8 nM | IC50 (HDAC 10): 11.1 nM | IC50 (HDAC 1): 2.28 nM
SMILES: COc1ccc(C=NNC(=O)CCCCCCC(=O)NO)cc1 [AB3]
